Results: ChEMBL document CHEMBL1122009, “Activated N-nitrosocarbamates for regioselective synthesis of N-nitrosoureas” (J Med Chem, 1982)
“And” between values parts separate entries of the source, which are not always exact repeats. Identical values can stand only once. The source made the active and inactive calls.

Assays:
[1] = Acute LD50 of compound was evaluated on L1210 leukemia in mice when administered intraperitoneally; type: ADME, organism-based; conditions: mouse, in vivo, ip
In short: (§1)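 Adult B6D2F1 mice were inoculated ip with 10^5 L1210 leukemia cells on day 0. Compound in olive oil (2-150 mg/kg, ip) was given on day 1 and repeated on days 5 and 9 only in mice without signs of toxicity. Mortality was monitored daily, with autopsy to separate leukemic from toxic deaths. Acute LD50 was determined graphically.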

[2] = test system: Mus musculus; test: Compound was tested for its antitumor activity on L1210 leukemia in mice at the dose of 20 mg/kg (i.p.); Not significant; type: functional, organism-based; design: dose 20 mg/kg
[3] = test system: Mus musculus; test: Compound was tested for its antitumor activity on L1210 leukemia in mice at the dose of 8 mg/kg (i.p.); Not significant; type: functional, organism-based; design: dose 8 mg/kg
[4] = test system: Mus musculus; test: Compound was tested for its antitumor activity on L1210 leukemia in mice at the dose of 50 mg/kg (i.p.); Not significant; type: functional, organism-based; design: dose 50 mg/kg
[5] = test system: Mus musculus; test: Compound was tested for its antitumor activity on L1210 leukemia in mice at the dose of 2 mg/kg (i.p.); Not significant; type: functional, organism-based; design: dose 2 mg/kg
In short: (§2)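 B6D2F1 adult mice inoculated ip with 10^5 L1210 cells on day 0. Drug given ip in olive oil on day 1, repeated days 5 and 9 only in mice without toxicity signs. Daily mortality monitoring with autopsy to assign leukemic vs toxic death. Index I = T/C × 100 from median survival; active if I > 125 and Wilcoxon W test significant; ∞ means >50% cured.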

[6] = Acute LD50 of compound was evaluated on L1210 leukemia in mice; type: ADME, organism-based; conditions: mouse, in vivo; in short: as §1
[7] = test system: Mus musculus; test: Compound was tested for its antitumor activity on L1210 leukemia in mice at the dose of 90 mg/kg (i.p.); Toxic; type: functional, organism-based; design: dose 90 mg/kg; in short: as §2
[8] = test system: Mus musculus; test: Compound was tested for its antitumor activity on L1210 leukemia in mice at the dose of 30 mg/kg (i.p.); High percent value; type: functional, organism-based; design: dose 30 mg/kg; in short: as §2
[9] = test system: Mus musculus; test: Compound was tested for its antitumor activity on L1210 leukemia in mice at the dose of 30 mg/kg (i.p.); Toxic; type: functional, organism-based; design: dose 30 mg/kg; in short: as §2
[10] = test system: Mus musculus; test: Compound was tested for its antitumor activity on L1210 leukemia in mice at the dose of 20 mg/kg (i.p.); High percent value; type: functional, organism-based; design: dose 20 mg/kg; in short: as §2
[11] = test system: Mus musculus; test: Compound was tested for its antitumor activity on L1210 leukemia in mice at the dose of 2 mg/kg (i.p.); type: functional; conditions: route intraperitoneal; in short: as §2
[12] = test system: Mus musculus; test: Compound was tested for its antitumor activity on L1210 leukemia in mice at the dose of 10 mg/kg (i.p.); High percent value; type: functional, organism-based; design: dose 10 mg/kg; in short: as §2
[13] = test system: Mus musculus; test: Compound was tested for its antitumor activity on L1210 leukemia in mice at the dose of 10 mg/kg (i.p.); type: functional; conditions: route intraperitoneal; in short: as §2
[14] = test system: Mus musculus; test: Compound was tested for its antitumor activity on L1210 leukemia in mice at the dose of 60 mg/kg (i.p.); High percent value; type: functional, organism-based; design: dose 60 mg/kg; in short: as §2
[15] = test system: Mus musculus; test: Compound was tested for its antitumor activity on L1210 leukemia in mice at the dose of 20 mg/kg (i.p.); type: functional; conditions: route intraperitoneal; in short: as §2
[16] = test system: Mus musculus; test: Compound was tested for its antitumor activity on L1210 leukemia in mice at the dose of 5 mg/kg (i.p.); type: functional; conditions: route intraperitoneal; in short: as §2
[17] = test system: Mus musculus; test: Compound was tested for its antitumor activity on L1210 leukemia in mice at the dose of 20 mg/kg (i.p.); Toxic; type: functional, organism-based; design: dose 20 mg/kg; in short: as §2
[18] = test system: Mus musculus; test: Compound was tested for its antitumor activity on L1210 leukemia in mice at the dose of 3.2 mg/kg (i.p.); type: functional; conditions: route intraperitoneal; in short: as §2
[19] = test system: Mus musculus; test: Compound was tested for its antitumor activity on L1210 leukemia in mice at the dose of 8 mg/kg (i.p.); type: functional; conditions: route intraperitoneal; in short: as §2
[20] = test system: Mus musculus; test: Compound was tested for its antitumor activity on L1210 leukemia in mice at the dose of 3.2 mg/kg (i.p.); Not significant; type: functional, organism-based; design: dose 3.2 mg/kg; in short: as §2

In the case of CN(N=O)C(=O)ON1C(=O)CCC1=O, the LD50 [1] is reported as 115 mg/kg, the T/C [2] is reported as “inactive” and the T/C [3] is reported as “inactive”. For the same compound, the T/C [4] was “inactive”.

With O=NN(CCCl)C(=O)NCCSSCCNC(=O)N(CCCl)N=O [DITIOMUSTINE] the T/C [5] was “inactive”, the LD50 [6] was 75 mg/kg and the T/C [7] was “Toxic”. The T/C [8] was “High percent value”, the T/C [9] was “Toxic” and the T/C [10] was “High percent value”. The T/C [11] was 111%, the LD50 [1] was 28 mg/kg and the T/C [12] was “High percent value”. For the same compound, the T/C [13] was 151%, the T/C [14] was “High percent value” and the T/C [15] was 228%. The T/C [16] was 212% and 133%.

In the case of O=NN(CCCl)C(=O)ON1C(=O)CCC1=O, the T/C [17] is reported as “Toxic”, the LD50 [1] is reported as 36 mg/kg and the T/C [18] is reported as 125%. For the same compound, the T/C [19] was 137%.

With O=NN(CCCl)C(=O)Oc1ccc([N+](=O)[O-])cc1 the LD50 [1] was 17 mg/kg, the T/C [3] was “inactive” and the T/C [20] was “inactive”.
